pIC50: −log10 of the molar value. Converted amounts (≈) assume the structure as drawn. The source made the active and inactive calls. The rule behind the calls is not given here.
How the values were obtained:
MV4-11 = assay: Antiproliferative activity against human MV4-11 cells after 72 hrs by MTT assay; assay type: functional, cell-based; details: MV4-11, 72 h
L6 = assay: Cytotoxicity against rat L6 cells after 70 hrs by alamar blue assay; details: L6, 70 h
Plasmodium falciparum = assay: Antimalarial activity against erythrocytic stage of Plasmodium falciparum NF54 infected in RBC after 48 hrs by [3H]-hypoxanthine incorporation assay; assay type: functional, organism-based
HCT-116 = assay: Cytotoxicity against human HCT116 cells after 72 hrs by SRB assay; assay type: functional, cell-based; details: HCT-116, 72 h
How it was run: (§1)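 Adherent cells grown at 37 °C and 5% CO2. Seeded at 1×10^4/well 24 h before dosing, then 72 h at 10–0.01 µg/mL final. Fixed with cold 50% TCA, stained with 0.4% SRB, dye extracted in 10 mM Tris, read at 540 nm.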

A549 = assay: Cytotoxicity against human A549 cells after 72 hrs by SRB assay; assay type: functional, cell-based; details: A549, 72 h; how it was run: as §1
BALB/3T3 = assay: Cytotoxicity against mouse BALB/3T3 cells after 72 hrs by SRB assay; assay type: cell-based; details: BALB/3T3, 72 h
How it was run: as §1, with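 “CO2. A549 and HCT116 were in RPMI 1640/OptiMEM (50:50) with 5% FBS; BALB/3T3 in Dulbecco medium with 10% FBS and pyruvate.” for “CO2.”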

[1] = Binding affinity to hemin assessed as hemin-induced oxidative damage in 0.1 M tris buffer at pH 9 at 25 to 500 uM after 2 hrs by UV-vis absorption spectroscopy in presence of methylene blue
How it was run: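 Methylene blue (10 µM) used as substrate for heme-catalysed oxidation. Compound incubated 2 h at 37 °C with hemin (6 µM) and methylene blue in 60% 0.1 M Tris buffer (pH 9.0) and 40% DMSO. Mixture absorbance then read by UV–vis spectrophotometry.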

[2] = Binding affinity to hemin assessed as complexation of hemin-endoperoxides in 0.1 M tris buffer at pH 9 at 25 to 500 uM after 24 hrs by UV-vis absorption spectroscopy
How it was run: (§2)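 Hemin held at 6 µM with compound at 0–500 µM in 60% 0.1 M Tris buffer (pH 9.0) and 40% DMSO. Mixtures incubated 12 h or 24 h.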

[3] = Binding affinity to hemin assessed as complexation of hemin-endoperoxides in 0.1 M tris buffer at pH 9 at 25 to 500 uM after 12 hrs by UV-vis absorption spectroscopy; how it was run: as §2

Structure (SMILES)	pIC50 (MV4-11)	pIC50 (HCT-116)	pIC50 (A549)	pIC50 (BALB/3T3)	further results
C[C@]12C=C3C(=O)CCC[C@@]3(OO1)OC2c1ccc([N+](=O)[O-])cc1 (stereo partly drawn)	< 4.51				
C[C@]12C=C3C(=O)OC(c4ccccc4)(c4ccccc4)C[C@@]3(OO1)OC2c1ccc(Cl)cc1 (stereo partly drawn)	5.44				IC50 (L6): 2.03 µg/mL (≈ 4.4 µM); IC50 (Plasmodium falciparum): 9.88 µg/mL (≈ 21.4 µM)
C[C@]12C=C3C(=O)OC(c4ccccc4Br)C[C@@]3(OO1)OC2c1ccc([N+](=O)[O-])cc1 (stereo partly drawn)	6.08	5.15	4.94	5.12	
C[C@]12C=C3C(=O)OC(c4ccc(C(F)(F)F)cc4)C[C@@]3(OO1)OC2c1ccc(Br)cc1 (stereo partly drawn)	5.26				
COC(=O)c1ccc(C2O[C@]34CC(c5ccccc5)(c5ccccc5)OC(=O)C3=C[C@@]2(C)OO4)cc1 (stereo partly drawn)	5.52				IC50 (L6): 1.67 µg/mL (≈ 3.45 µM); IC50 (Plasmodium falciparum): 5.62 µg/mL (≈ 11.6 µM)
CC(C)(C)OC(=O)N1C(=O)C2=C[C@@]3(C)OO[C@]2(CC1c1ccc(Cl)cc1)OC3c1ccc([N+](=O)[O-])cc1 (stereo partly drawn)	6.30	5.26	5.21	5.18	IC50 (L6): 1.16 µg/mL (≈ 2.19 µM); IC50 (Plasmodium falciparum): 1.97 µg/mL (≈ 3.72 µM)
C[C@]12C=C3C(=O)OC(c4ccc(Cl)cc4)C[C@@]3(OO1)OC2c1ccc(Br)cc1 (stereo partly drawn)	5.38				
C[C@]12C=C3C(=O)OC(c4cccc(Cl)c4)C[C@@]3(OO1)OC2c1ccc([N+](=O)[O-])cc1 (stereo partly drawn)	5.41				Activity [1]: Active; Activity [2]: Active; Activity [3]: Active
COc1ccc(C2O[C@]34CC(c5ccc(C(F)(F)F)cc5)OC(=O)C3=C[C@@]2(C)OO4)cc1 (stereo partly drawn)	5.32				
COc1ccc(C2C[C@]34OO[C@](C)(C=C3C(=O)O2)C(c2ccc([N+](=O)[O-])cc2)O4)cc1OC (stereo partly drawn)	6.04	5.17	5.11	5.14	Activity [1]: Active; Activity [2]: Active; Activity [3]: Active
COc1ccc(C2O[C@]34CC(c5ccc(OC)c(OC)c5)OC(=O)C3=C[C@@]2(C)OO4)cc1 (stereo partly drawn)	5.36				
COC(=O)C1=C[C@]23CCCC[C@@H]2O[C@@]1(C)OO3	5.09				
COc1ccc(C2O[C@]34CC(c5ccccc5)CC(=O)C3=C[C@@]2(C)OO4)cc1 (stereo partly drawn)	5.19				
CC1O[C@]23CC(c4ccc(Br)cc4)OC(=O)C2=C[C@@]1(C)OO3 (stereo partly drawn)	6.01	5.04	4.89	4.92	
C[C@]12C=C3C(=O)OC(c4ccccc4)(c4ccccc4)C[C@@]3(OO1)OC2c1ccc([N+](=O)[O-])cc1 (stereo partly drawn)	5.42				IC50 (L6): 3.49 µg/mL (≈ 7.4 µM); IC50 (Plasmodium falciparum): 5.25 µg/mL (≈ 11.1 µM)
C[C@]12C=C3C(=O)CC(c4ccccc4)C[C@@]3(OO1)OC2c1ccc([N+](=O)[O-])cc1 (stereo partly drawn)	5.18				IC50 (L6): 5.6 µg/mL (≈ 14.2 µM); IC50 (Plasmodium falciparum): 3.1 µg/mL (≈ 7.88 µM)

Structure (SMILES)	pIC50 (MV4-11)	pIC50 (HCT-116)	pIC50 (A549)	pIC50 (BALB/3T3)	further results
CC1O[C@]23CC(c4cccc(Cl)c4)OC(=O)C2=C[C@@]1(C)OO3 (stereo partly drawn)	5.14				
CC1O[C@]23CC(c4ccc(Cl)cc4)N(C(=O)OC(C)(C)C)C(=O)C2=C[C@@]1(C)OO3 (stereo partly drawn)	5.98	5.14	5.14	5.21	
COc1ccc(C2O[C@]34CC(c5ccc(Cl)cc5)N(C(=O)OC(C)(C)C)C(=O)C3=C[C@@]2(C)OO4)cc1 (stereo partly drawn)	6.18	5.25	5.20	5.16	
COc1ccc(C2O[C@]34CC(c5ccc(F)cc5)OC(=O)C3=C[C@@]2(C)OO4)cc1 (stereo partly drawn)	6.24	5.09	4.93	5.04	IC50 (L6): 0.5 µg/mL (≈ 1.26 µM); IC50 (Plasmodium falciparum): 1.68 µg/mL (≈ 4.22 µM)
COc1ccc(C2C[C@]34OO[C@](C)(C=C3C(=O)O2)C(C)O4)cc1OC (stereo partly drawn)	4.96				
C[C@]12C=C3C(=O)OC(c4ccc(Cl)cc4)C[C@@]3(OO1)OC2c1ccc([N+](=O)[O-])cc1 (stereo partly drawn)	6.23	5.13	5.08	5.09	Activity [1]: Active; Activity [2]: Active; Activity [3]: Active
CC1O[C@]23CC(c4ccc(C(F)(F)F)cc4)OC(=O)C2=C[C@@]1(C)OO3 (stereo partly drawn)	6.05	5.02	4.86	4.90	
COc1cccc(C2C[C@]34OO[C@](C)(C=C3C(=O)O2)C(C)O4)c1 (stereo partly drawn)	5.11				
C[C@]12C=C3C(=O)OC(c4ccc(C(F)(F)F)cc4)C[C@@]3(OO1)OC2c1ccccc1 (stereo partly drawn)	6.11	5.13	4.96	5.05	
COc1ccc(C2O[C@]34CC(c5ccccc5)(c5ccccc5)OC(=O)C3=C[C@@]2(C)OO4)cc1 (stereo partly drawn)	5.42				IC50 (L6): 1.9 µg/mL (≈ 4.16 µM); IC50 (Plasmodium falciparum): 4.2 µg/mL (≈ 9.2 µM)
COc1ccc(C2C[C@]34OO[C@](C)(C=C3C(=O)O2)C(c2ccc([N+](=O)[O-])cc2)O4)cc1 (stereo partly drawn)	6.13	5.13	5.07	5.13	
CC1O[C@]23CC(c4ccc(F)cc4)OC(=O)C2=C[C@@]1(C)OO3 (stereo partly drawn)	5.16				
COc1ccc(C2O[C@]34CC(c5ccc(Cl)cc5)OC(=O)C3=C[C@@]2(C)OO4)cc1 (stereo partly drawn)	5.37				
COc1ccc(C2O[C@]34CCCC(=O)C3=C[C@@]2(C)OO4)cc1 (stereo partly drawn)	< 4.48				IC50 (L6): 4.5 µg/mL (≈ 14.9 µM); IC50 (Plasmodium falciparum): 3.41 µg/mL (≈ 11.3 µM)
CC(C)(C)OC(=O)N1C(=O)C2=C[C@@]3(C)OO[C@]2(CC1c1ccc(Cl)cc1)OC3c1ccccc1 (stereo partly drawn)	6.29	5.22	5.18	5.26	
COc1ccc(C2C[C@]34OO[C@](C)(C=C3C(=O)O2)C(c2ccccc2)O4)cc1OC (stereo partly drawn)	6.05	4.93	< 4.62	5.00	IC50 (L6): 0.52 µg/mL (≈ 1.27 µM); IC50 (Plasmodium falciparum): 3.28 µg/mL (≈ 7.99 µM)

Reference: ChEMBL document CHEMBL2434891, “Design, synthesis, and in vitro cancer cell growth inhibition evaluation and antimalarial testing of trioxanes installed in cyclic 2-enoate substructures” (Eur J Med Chem, 2013)
